Measured values taken from ChEMBL document CHEMBL3779898, “3,3'-OH curcumin causes apoptosis in HepG2 cells through ROS-mediated pathway” (Eur J Med Chem, 2016).
The source made the active and inactive calls. The rule behind the calls is not given here.

What was measured:
[1] = tested on: HepG2; experiment: Induction of apoptosis in human HepG2 cells assessed as late apoptotic cells at 5 mM after 24 hrs by Annexin V-FITC/propidium iodide staining based flow cytometry (reference value: 5.4%); type: functional
Method in brief: (§1)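 HepG2 plated at 5×10^5/well, grown 24 h, then treated 24 h; where indicated, 1 h pretreatment with 5 mM GSH or NAC. Cells stained with Annexin V-FITC/PI; 10,000 cells per sample analysed by flow cytometry into early apoptotic, late apoptotic and necrotic quadrants; triplicate.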

[2] = tested on: HepG2; experiment: Induction of apoptosis in human HepG2 cells assessed as necrotic cells at 5 mM after 24 hrs by Annexin V-FITC/propidium iodide staining based flow cytometry (reference value: 1.6%); type: functional; method in brief: as §1
[3] = tested on: HepG2; experiment: Induction of apoptosis in human HepG2 cells assessed as early apoptotic cells at 5 mM after 24 hrs by Annexin V-FITC/propidium iodide staining based flow cytometry (reference value: 2.8%); type: functional; method in brief: as §1
[4] = tested on: HepG2; experiment: Cytotoxicity against human HepG2 cells assessed as reduction in cell viability after 48 hrs by MTT assay; type: functional, cell-based; conditions: HepG2, 48 h
Method in brief: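 HepG2 seeded at 3×10^3/well, grown 24 h, then exposed to compounds for 48 h. MTT (0.5 mg/mL) added for 4 h, formazan dissolved in DMSO, absorbance read at 570 nm. IC50 = concentration giving 50% loss of viability; mean ± SD of three determinations.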

[5] = tested on: Serum; experiment: Stability in RPMI-1640 medium containing 10% fetal calf serum at 25 uM incubated for 20 to 120 mins at 25 degC; type: ADME, Bos taurus; conditions: cattle
[6] = tested on: HepG2; experiment: Induction of apoptosis in human HepG2 cells assessed as necrotic cells at 12.5 uM after 24 hrs by Annexin V-FITC/propidium iodide staining based flow cytometry (reference value: 1.6%); type: functional; method in brief: as §1
[7] = tested on: HepG2; experiment: Induction of superoxide radical generation production in human HepG2 cells at 50 uM incubated for 6 hrs by DHE staining based flow cytometry; type: functional, cell-based
Method in brief: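 Cells incubated 6 h with 50 μM compound, stained with 3 μM DHE for 30 min at 37 °C in the dark, and analysed by flow cytometry; triplicate.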

[8] = tested on: HepG2; experiment: Induction of intracellular ROS production in human HepG2 cells at 50 uM after 3 to 6 hrs by DCFH-DA staining based flow cytometry in presence of 5mM glutathione; type: functional, cell-based
Method in brief: (§2)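 HepG2 pretreated 1 h with 5 mM GSH or 5 mM NAC, then exposed to 50 μM compound for the indicated time; loaded with 3 μM DCFH-DA for 30 min at 37 °C in the dark, washed with PBS, DCF fluorescence read by flow cytometry (ex 488, em 530 nm).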

[9] = tested on: HepG2; experiment: Induction of intracellular ROS production in human HepG2 cells assessed as decrease in GSH/GSSG ratio incubated for 6 hrs by glutathione reductase-DTNB recycling assay; type: functional, cell-based
Method in brief: (§3)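 HepG2 (5×10^5/well) grown 24 h, treated 6 h, then lysed in ice-cold 10 mM HCl by three freeze–thaw cycles; part of lysate used for protein. Proteins precipitated with 6.5% 5-sulfosalicylic acid; supernatant assayed for total GSH and GSSG by glutathione reductase–DTNB recycling; triplicate.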

[10] = tested on: HepG2; experiment: Induction of apoptosis in human HepG2 cells after 24 hrs by Annexin V-FITC/propidium iodide staining based flow cytometry; type: functional, cell-based; method in brief: as §1
[11] = tested on: HepG2; experiment: Induction of apoptosis in human HepG2 cells assessed as late apoptotic cells at 50 uM after 24 hrs by Annexin V-FITC/propidium iodide staining based flow cytometry (reference value: 5.4%); type: functional; method in brief: as §1
[12] = tested on: HepG2; experiment: Induction of apoptosis in human HepG2 cells assessed as early apoptotic cells at 12.5 uM after 24 hrs by Annexin V-FITC/propidium iodide staining based flow cytometry (reference value: 2.8%); type: functional; method in brief: as §1
[13] = tested on: HepG2; experiment: Induction of apoptosis in human HepG2 cells assessed as necrotic cells at 50 uM after 24 hrs by Annexin V-FITC/propidium iodide staining based flow cytometry (reference value: 1.6%); type: functional; method in brief: as §1
[14] = tested on: HepG2; experiment: Induction of apoptosis in human HepG2 cells assessed as necrotic cells at 37.5 uM after 24 hrs by Annexin V-FITC/propidium iodide staining based flow cytometry (reference value: 1.6%); type: functional; method in brief: as §1
[15] = tested on: HepG2; experiment: Induction of apoptosis in human HepG2 cells assessed as early apoptotic cells at 50 uM after 24 hrs by Annexin V-FITC/propidium iodide staining based flow cytometry (reference value: 2.8%); type: functional; method in brief: as §1
[16] = tested on: HepG2; experiment: Induction of mitochondrial membrane potential loss in human HepG2 cells at 50 uM after 18 hrs by rhodamine 123 staining based flow cytometry in presence of 5mM N-acetylcysteine; type: functional, cell-based
Method in brief: (§4)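 HepG2 pretreated 1 h with 5 mM GSH or 5 mM NAC, then exposed to 50 μM compound for the indicated time; Rhodamine 123 fluorescence measured by flow cytometry; triplicate.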

[17] = tested on: HepG2; experiment: Cytotoxicity against human HepG2 cells assessed as reduction in cell viability at 50 uM after 48 hrs by MTT assay in presence of 5mM glutathione; type: functional, cell-based
Method in brief: (§5)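 HepG2 cells pretreated 1 h with 5 mM NAC or 5 mM GSH, then exposed to 50 μM test compound; viability measured by MTT (0.5 mg/mL, 4 h, DMSO solubilisation, 570 nm).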

[18] = tested on: HepG2; experiment: Induction of apoptosis in human HepG2 cells assessed as necrotic cells at 50 uM after 24 hrs pretreated with 5 mM glutathione for 1 hr by Annexin V-FITC/propidium iodide staining based flow cytometry (reference value: 1.6%); type: functional; method in brief: as §1
[19] = tested on: HepG2; experiment: Induction of apoptosis in human HepG2 cells assessed as late apoptotic cells at 12.5 uM after 24 hrs by Annexin V-FITC/propidium iodide staining based flow cytometry (reference value: 5.4%); type: functional; method in brief: as §1
[20] = tested on: HepG2; experiment: Induction of apoptosis in human HepG2 cells assessed as late apoptotic cells at 50 uM after 24 hrs pretreated with 5 mM N-acetylcysteine for 1 hr by Annexin V-FITC/propidium iodide staining based flow cytometry (reference value: 5.4%); type: functional; method in brief: as §1
[21] = tested on: HepG2; experiment: Induction of apoptosis in human HepG2 cells assessed as late apoptotic cells at 50 uM after 24 hrs pretreated with 5 mM glutathione for 1 hr by Annexin V-FITC/propidium iodide staining based flow cytometry (reference value: 5.4%); type: functional; method in brief: as §1
[22] = tested on: HepG2; experiment: Induction of apoptosis in human HepG2 cells assessed as necrotic cells at 50 uM after 24 hrs pretreated with 5 mM N-acetylcysteine for 1 hr by Annexin V-FITC/propidium iodide staining based flow cytometry (reference value: 1.6%); type: functional; method in brief: as §1
[23] = tested on: HepG2; experiment: Potency index, ratio of curcumin IC50 to compound IC50 for human HepG2 cells; type: functional
Method in brief: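 Derived from MTT IC50 values in HepG2 after 48 h treatment, means of three determinations.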

[24] = tested on: HepG2; experiment: Induction of lipid peroxidation in human HepG2 cells assessed as increase in malondialdehyde formation after 18 hrs; type: functional, cell-based
Method in brief: (§6)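 HepG2 (5×10^5/well) grown 24 h, treated 18 h at 6.25, 25, 37.5 or 50 μM, lysed in ice-cold water by freeze–thaw. Lysate heated 1 h at 95 °C with 0.4% thiobarbituric acid, 0.5% SDS, 9.4% acetic acid (pH 3.5), centrifuged, A532 read. MDA quantified against a tetramethoxypropane standard curve, expressed as pmol/mg protein; triplicate.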

[25] = tested on: HepG2; experiment: Induction of apoptosis in human HepG2 cells assessed as late apoptotic cells at 25 uM after 24 hrs by Annexin V-FITC/propidium iodide staining based flow cytometry (reference value: 5.4%); type: functional; method in brief: as §1
[26] = tested on: HepG2; experiment: Induction of apoptosis in human HepG2 cells assessed as early apoptotic cells at 50 uM after 24 hrs pretreated with 5 mM glutathione for 1 hr by Annexin V-FITC/propidium iodide staining based flow cytometry (reference value: 2.8%); type: functional; method in brief: as §1
[27] = tested on: HepG2; experiment: Cytotoxicity against human HepG2 cells assessed as reduction in cell viability at 50 uM after 48 hrs by MTT assay in presence of 5mM N-acetylcysteine; type: functional, cell-based; method in brief: as §5
[28] = tested on: HepG2; experiment: Induction of apoptosis in human HepG2 cells assessed as late apoptotic cells at 37.5 uM after 24 hrs by Annexin V-FITC/propidium iodide staining based flow cytometry (reference value: 5.4%); type: functional; method in brief: as §1
[29] = tested on: HepG2; experiment: Induction of mitochondrial membrane potential loss in human HepG2 cells at 50 uM after 18 hrs by rhodamine 123 staining based flow cytometry in presence of 5mM glutathione; type: functional, cell-based; method in brief: as §4
[30] = tested on: HepG2; experiment: Induction of intracellular ROS production in human HepG2 cells at 50 uM after 6 hrs by DCFH-DA staining based flow cytometry relative to control; type: functional
Method in brief: (§7)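 Cells treated with 50 μM compound for 6 h, with or without 1 h catalase pretreatment; stained with 3 μM DCFH-DA for 30 min at 37 °C in the dark, washed, DCF fluorescence read by flow cytometry (488/530 nm); triplicate.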

[31] = tested on: HepG2; experiment: Induction of lipid peroxidation in human HepG2 cells assessed as increase in malondialdehyde formation at 50 uM after 18 hrs relative to control; type: functional; method in brief: as §6
[32] = tested on: HepG2; experiment: Induction of intracellular ROS production in human HepG2 cells assessed as decrease in GSH/GSSG ratio at 50 uM incubated for 6 hrs by glutathione reductase-DTNB recycling assay relative to control; type: functional; method in brief: as §3
[33] = tested on: HepG2; experiment: Induction of apoptosis in human HepG2 cells assessed as early apoptotic cells at 25 uM after 24 hrs by Annexin V-FITC/propidium iodide staining based flow cytometry (reference value: 2.8%); type: functional; method in brief: as §1
[34] = tested on: HepG2; experiment: Induction of apoptosis in human HepG2 cells assessed as necrotic cells at 25 uM after 24 hrs by Annexin V-FITC/propidium iodide staining based flow cytometry (reference value: 1.6%); type: functional; method in brief: as §1
[35] = tested on: HepG2; experiment: Cellular uptake in human HepG2 cells at 50 uM after 1 hr; type: ADME, cell-based; conditions: hepg2, 1 h
Method in brief: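 HepG2 cells exposed to 50 μM for varying incubation periods; cells lysed, lysate extracted with methanol, and uptake estimated by absorbance of the extract.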

[36] = tested on: HepG2; experiment: Induction of apoptosis in human HepG2 cells assessed as early apoptotic cells at 37.5 uM after 24 hrs by Annexin V-FITC/propidium iodide staining based flow cytometry (reference value: 2.8%); type: functional; method in brief: as §1
[37] = tested on: HepG2; experiment: Induction of apoptosis in human HepG2 cells assessed as early apoptotic cells at 50 uM after 24 hrs pretreated with 5 mM N-acetylcysteine for 1 hr by Annexin V-FITC/propidium iodide staining based flow cytometry (reference value: 2.8%); type: functional; method in brief: as §1
[38] = tested on: HepG2; experiment: Induction of intracellular ROS production in human HepG2 cells at 50 uM after 6 hrs by DCFH-DA staining based flow cytometry in presence of catalase; type: functional, cell-based; method in brief: as §7
[39] = tested on: HepG2; experiment: Induction of intracellular ROS production in human HepG2 cells at 50 uM after 3 to 6 hrs by DCFH-DA staining based flow cytometry in presence of 5mM N-acetylcysteine; type: functional, cell-based; method in brief: as §2

## N[C@@H](CCC(=O)N[C@@H](CS)C(=O)NCC(=O)O)C(=O)O [GLUTATHIONE]
[1]
  Activity: 5.5%
[2]
  Activity: 2.1%
[3]
  Activity: 2.5%

## O=C(/C=C/c1ccccc1C(F)(F)F)CC(=O)/C=C/c1ccccc1C(F)(F)F
[4]
  IC50: > 200 µM

## O=C(/C=C/c1cccc(O)c1)CC(=O)/C=C/c1cccc(O)c1
[5]
  Stability: Stable
[6]
  Activity: 2.8%
[7]
  Activity: inactive
[8]
  Activity: inactive
[9]
  Activity: Dose-dependent effect
[10]
  Activity: Dose-dependent effect
[11]
  Activity: 80.2%
[12]
  Activity: 2.8%
[13]
  Activity: 7.6%
[14]
  Activity: 45%
[15]
  Activity: 1.4%
[16]
  Activity: inactive
[17]
  Activity: inactive
[18]
  Activity: 2%
[19]
  Activity: 5.7%
[20]
  Activity: 6.8%
[21]
  Activity: 6.3%
[22]
  Activity: 2.2%
[23]
  Ratio IC50: 3.5
[24]
  Activity: Dose-dependent effect
[25]
  Activity: 12.4%
[26]
  Activity: 3%
[27]
  Activity: inactive
[28]
  Activity: 28.5%
[29]
  Activity: inactive
[30]
  fold change (FC): 5
[31]
  fold change (FC): 1
[32]
  fold change (FC): 2
[33]
  Activity: 7%
[4]
  IC50: 15.1 µM
[34]
  Activity: 7%
[35]
  Drug uptake: Active
[36]
  Activity: 19.1%
[37]
  Activity: 2.8%
[38]
  Activity: inactive
[39]
  Activity: inactive

## O=C(/C=C/c1ccccc1)CC(=O)/C=C/c1ccccc1
[4]
  IC50: > 200 µM

## O=C(/C=C/c1ccc(C(F)(F)F)cc1)CC(=O)/C=C/c1ccc(C(F)(F)F)cc1
[4]
  IC50: > 200 µM

## O=C(/C=C/c1cccc(C(F)(F)F)c1)CC(=O)/C=C/c1cccc(C(F)(F)F)c1
[4]
  IC50: > 200 µM

## O=C(/C=C/c1ccc(O)cc1)CC(=O)/C=C/c1ccc(O)cc1 [BISDEMETHOXYCURCUMIN]
[4]
  IC50: 75.5 µM
